{
  "source": "paper PMC10951545",
  "about": "(Heliyon, 2024)",
  "key": {"Complications": {"assay": "Complications", "assay_type": "in vivo", "settings": "number of patients (%)", "procedure,_shortened": "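ICU patients with severe pulmonary infection were given IV polymyxin B sulfate as an approx. 1 h drip (loading 15,000 U/Kg, then 20,000 U/Kg/d in two doses), either alone or with CVVH (35 ml/kg/h, blood flow 200 ml/min). The incidence of skin pigmentation, nephrotoxicity and 28-day mortality was recorded per group, and the groups were compared.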"}, "[1]": {"tested_on": "ventilator-associated pneumonia caused by multidrug-resistant bacteria", "assay": "Evaluation of clinical efficacy", "assay_type": "in vivo, patients", "settings": "control group (polymyxin B alone), n = 28"}, "[2]": {"settings": "control group (polymyxin B alone), n = 28"}, "[3]": {"settings": "observation group (polymyxin B + CRRT), n = 7"}},
  "note": "Where a SMILES comes first, the peptide text is derived from it. Bridges are numbered along the chain shown (N, C = ends). [ ]: non-standard residue; d: D form. The star is where a group is joined. X1 = CC[C@H](C)CCCCC(=O)*; Dab = NCC[C@H](N)C(=O)O",
  "data": [
    {"smiles": "CC[C@H](C)CCCCC(=O)N[C@@H](CCN)C(=O)N[C@H](C(=O)N[C@@H](CCN)C(=O)N[C@H]1CCNC(=O)[C@H]([C@@H](C)O)NC(=O)[C@H](CCN)NC(=O)[C@H](CCN)NC(=O)[C@H](CC(C)C)NC(=O)[C@@H](Cc2ccccc2)NC(=O)[C@H](CCN)NC1=O)[C@@H](C)O", "note": "[polymyxin B] (X1-[Dab]T[Dab][Dab][Dab][dF]L[Dab][Dab]T; lactam 4-C)", "values": [
      {"measurement": "28-day mortality", "setting": "Complications; [2]", "value": "8 (28.57)"},
      {"measurement": "Nephrotoxicity", "setting": "Complications; [2]", "value": "6 (21.43)"},
      {"measurement": "Skin pigmentation", "setting": "Complications; [2]", "value": "3 (10.71)"},
      {"measurement": "28-day mortality", "setting": "Complications; [3]", "value": "4 (57.14)"},
      {"measurement": "Nephrotoxicity", "setting": "Complications; [3]", "value": "1 (14.29)"},
      {"measurement": "Skin pigmentation", "setting": "Complications; [3]", "value": "2 (28.57)"},
      {"measurement": "response rate", "setting": "[1]", "value": 50.00, "unit": "%"}
    ]}
  ]
}
